These results are taken from ChEMBL document CHEMBL1133471, “Sequential cytotoxicity: a theory evaluated using novel 2-[4-(3-aryl-2-propenoyloxy)phenylmethylene]cyclohexanones and related compounds” (J Med Chem, 2000).

For orientation: IC50 means the concentration that inhibits the measured activity by half.

Test [1] in a line: Selectivity index is the ratio of MG MID value for all cell lines to that of leukemic cells. The class given is functional.
A short description of test [2]: Selectivity index is the ratio of MG MID value for all cell lines to that of colon cancer cells. The format is functional.
Another test has as its system MOLT-4. Put plainly: Concentration required to inhibit 50% of cell growth on human Molt 4/C8 cells. The class given is functional, cell-based. The gist of the method:
(§1)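 Murine P388 D1 and L1210 leukemia cells and human Molt 4/C8 and CEM T-lymphocytes were tested. IC50 is the concentration inhibiting 50% of growth.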

For another test, the system named is CCRF-CEM. Put plainly: Concentration required to inhibit 50% of cell growth on CEM lymphocytes. The format is functional, cell-based. The settings on record: Homo sapiens. The method in brief:
as §1

For another test, the system named is P388. Put plainly: Concentration required to inhibit 50% of cell growth on murine P388 D1 cells. The format is functional, cell-based. As to conditions: Mus musculus.
In a further test the test system is L1210. Put plainly: Concentration required to inhibit 50% of cell growth on murine L1210 cells. As to conditions: Mus musculus. The format is functional, cell-based. The method in brief:
as §1

For a further test, the system named is Tumor cell line. Put plainly: (§2) Mean graph mid point was measured on all cell lines. The class given is functional, Homo sapiens. The method in brief: (§3)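 Human tumor panel of about 55 lines: leukemia, melanoma, non-small-cell lung, colon, CNS, ovarian, renal, prostate and breast. Compounds generally tested from 10^-4 to 10^-8 M, noting 50% growth inhibition for each line. Mean graph midpoints taken for all lines, leukemic lines and colon lines. Duplicate or triplicate runs were averaged.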

Test [3] has as its system leukaemia cell line. Put plainly: Mean graph mid point was measured on leukemicell lines. The class given is functional, Homo sapiens. The gist of the method:
as §3

The test system of test [4] is Panel colon (Carcinoma cell lines). Put plainly: Mean graph mid point was measured on colon cancer cell lines. The format is functional, Homo sapiens. The method in brief: as §3
The species entered for test [5] is Mus musculus. Put plainly: Sc score was calculated by implanting different tumor cell lines in hollow fibres in mice by the occurred). The format is functional. The gist of the method: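 Mice carried hollow fibers with 12 human tumor lines (colon, breast, NSCLC, melanoma, ovarian, CNS) implanted ip and sc. Compounds were given ip at two doses daily for 4 days. Fibers were collected 1 day after the last dose. Viable cell mass was measured by MTT formazan conversion, giving the sc score.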

The test system of test [6] is Mus musculus. Put plainly: Ip score was calculated by implanting different tumor cell lines in hollow fibres in mice by the intraperitoneal route(Net cell kill was observed it indicates the cytotoxicity was occurred). The format is functional.
The subject of another test is Colon carcinoma cell. Put plainly: Mean graph mid point was measured on colon cancer cells. The class given is functional, Homo sapiens. The method in brief: as §3
The next test relates to Tumor cancer cell line. Described as §2. The class given is functional, Homo sapiens. The method in brief:
as §3

The test system of test [7] is leukaemia cell line. Put plainly: Mean graph mid point was measured on leukemic cells. The class given is functional, Homo sapiens. The method in brief:
as §3

Consider `CN(C)CC1CCC/C(=C\c2ccc(OC(=O)/C=C/c3ccc(Cl)c(Cl)c3)cc2)C1=O.Cl` (stereo not given), for which the figures for the SI in [1] and in [2] were 4.3 and 1.5, respectively. Further, the IC50 in the test on MOLT-4 amounted to 4.57 µM; with CCRF-CEM, 5.82 µM; in the test with P388, 4.18 µM; with L1210, 3.31 µM. The “MG MID” value with Tumor cell line came out at 3.57 µM; in the test on leukaemia cell line [3], 0.83 µM; in test [4] it was 2.38 µM.
`CN(C)CC1CCC/C(=C\c2ccc(OC(=O)/C=C/c3ccccc3)cc2)C1=O.Cl` (stereo not given): the values for the SI in test [1] and in test [2] were 2.3 and 1.1, respectively. In addition, the Subcut score in the test listed under Mus musculus [5] is reported as 14. Further, the Ip score in the test on Mus musculus [6] is 12. In addition, the entries for the “MG MID” value in the test with Colon carcinoma cell, in the test with Tumor cancer cell line and in the test on leukaemia cell line [7] were 2.21 µM, 2.41 µM and 1.06 µM, respectively. The IC50 with MOLT-4 turned out to be 39.5 µM; with CCRF-CEM, 42.8 µM; in the test with P388 it was 4.02 µM; in the test on L1210, 32.8 µM.
